Screens as filed in PubChem.
F508del corr: correctors of CFTR F508del function in bronchial epithelial cells. CFBE cells, YFP halide quenching; stimulated with forskolin plus potentiator P3; % fluorescence drop versus neutral controls. actives 0.36% (n = 350,000). activity (quench increase), % at 7.58 µM;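 active = mean added fluorescence quench of at least 8% versus neutral control, with both replicates also reaching 8%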;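 also: cells transiently co-express mutant CFTR-F508del with the halide-sensitive YFP; corrector assay measuring rescue of mutant channel to the surface after 24 h compound exposure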
FN deposit inh: fibronectin deposition inhibition; AH1F fibroblasts, Alexa488-fibronectin deposition fluorescence, overnight; inhibition, % at 12.6 µM; actives 0.086% (n = 350,000); AID 743247;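 active = mean inhibition across replicates of 30% or more, regardless of how many single replicates reach that level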;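 also: positive control wells lacked labelled fibronectin entirely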
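Measured by – fluorescence 485/525 nm · System – AH1F fibroblast monolayer, labelled fibronectin deposition · Amount – 10000 cells per well · Buffer or medium – serum-reduced DMEM (2% serum) · Doses – single dose, pinned · Also added – fluorescent fibronectin at 24 nM final · Schedule – 1 h cell attachment, overnight exposure to compound and label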
Cneo AK release: Cryptococcus neoformans lysis via adenylate kinase release | actives 0.2% (n = 360,000) | C. neoformans lysis, adenylate kinase release luminescence, 4 h; normalised: neutral wells 0, clomiphene wells 100 | lysis activity, % at 15 µM;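 active = mean lysis activity across replicates of at least 80%, whatever share of replicates individually reach that level; inactive = mean lysis activity below 80%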
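Material – log-phase Cryptococcus neoformans yeast cells · Input – 5 × 10^6 yeast cells/mL · Medium – fresh YPD growth medium · Doses – single compound concentration per well · Timing – static 4 h at 37 °C with compound, 1 h detection · Detection – adenylate kinase release luminescence · Read-out – signal increase indicating cell lysis · Control set – Clomiphene as positive lysis control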
Xi reactivation: reactivates the inactive X chromosome in mouse fibroblasts | XiGFP mouse fibroblasts, % GFP-positive cells imaging, 3 d; cells co-treated with 5-aza-dC sensitizer; scaled so ellipticine positive control = 100% | actives 0.055% (n = 360,000) | AID 743238 | activation, % at 7.58 µM;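 active = mean normalized replicate activation at least 10% and every replicate at or above 10%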;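 also: 0% = median of on-plate neutral control wells and 100% = ellipticine 6 µM median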
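Material: SV40-immortalized XiGFP fibroblast cells, line 68-5-11 | Buffer or medium: DMEM containing 5-aza-dC | Dosing: One concentration, pinned | Times: 3 d treatment, 15 min room-temperature fixation | Controls: Ellipticine 6 µM positive control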
DENV2 CPE: DENV2-induced cell death inhibition; DENV2-infected cells, cytopathic effect rescue, plate reader; CPE inhibition, % at 9.99 µM; actives 1.7% (n = 350,000); in the data active = CPE inhibition above about 20%, passing the limit was not always enough; tested in BHK-21 cells;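 also: 0% = median of neutral control wells and 100% = median of positive control wells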
PGC1a acetyl inh: lowers PGC1a acetylation signal in U2OS cells; AlphaScreen anti-acetyl-lysine; with virally co-expressed GCN5 acetyltransferase; inhibition, % at 15.6 µM; actives 0.17% (n = 350,000); AID 651687;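 active = every replicate shows inhibition of at least 40%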;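 also: 0% = neutral control wells and 100% = positive control wells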
Numbers without * were called inactive; · = no result given. This is a sample that favours compounds with a hit; in the whole collection about 1.9% have one here.

SMILES	F508del corr	FN deposit inh	Cneo AK release	Xi reactivation	DENV2 CPE	PGC1a acetyl inh
CC(=O)NNC(=O)c1[nH]c2ccc(Cl)cc2c1-c1ccccc1	-1	7	·	0	-3	·
COc1ccccc1CNCc1ccc2c(c1)OCO2	-1	-10	0	0	-7	·
O=C(NN=C1CCCC1)c1[nH]c2ccc(Cl)cc2c1-c1ccccc1	14*	6	2	1	-5	-12
CCOC(=O)c1[nH]c2ccccc2c1NC(=O)c1ccc2c(c1)OCO2	-3	-6	-1	0	40*	-2
C[C@H]1CN([C@@H](C)CO)C(=O)Cc2cc(NC(=O)Nc3cccc4ccccc34)ccc2O[C@H]1CN(C)Cc1ccc(C(=O)Nc2ccccc2N)cc1	-2	·	·	-1	6	-9
O=C(Nc1cccc2ncccc12)c1ccc(Cl)cc1	1	2	2	0	-7	20
O=C(N/N=C/c1ccc(O)cc1)c1[nH]c2ccc(Br)cc2c1-c1ccccc1	10.0*	-16	·	0	-3	·
COC(=O)C[C@H]1CC[C@@H](NS(=O)(=O)c2ccc(OC)cc2)[C@H](CO)O1	2	14	15	0	8	1
O=C(N[C@H]1CC[C@H](CCNS(=O)(=O)c2ccc(F)cc2)O[C@@H]1CO)C1CCCC1	-3	·	-2	0	32*	6
CCOC(=O)c1[nH]c2ccc(OC)cc2c1NC(=O)c1ccc2c(c1)OCO2	·	-15	-1	·	·	-55
C[C@H]1CN([C@@H](C)CO)C(=O)Cc2cc(NC(=O)Nc3cccc4ccccc34)ccc2O[C@@H]1CN(C)Cc1ccc(C(=O)Nc2ccccc2N)cc1	-1	·	·	0	38*	6
CCN(CC(=O)Nc1c(C(=O)OC)[nH]c2ccccc12)c1ccc2c(c1)OCO2	·	-5	31	·	·	-11
CCc1ccc(C(=O)Nc2cccnc2Oc2ccc(Cl)cc2)cc1	0	5	·	0	1	87*
O=C(C[C@H]1CC[C@@H](NC(=O)Nc2ccccc2F)[C@@H](CO)O1)NCc1ccc(F)cc1	0	·	·	0	-4	1
CCNC(=O)C[C@@H]1CC[C@@H]2[C@H](COc3ccc(NC(=O)Nc4c(C)noc4C)cc3C(=O)N2C)O1	-4	3	-3	0	-4	-6
OC[C@H]1[C@@H](c2ccc(-c3ccc(F)cc3)cc2)[C@@H]2CN(Cc3ccccn3)CCCCN12	0	·	-2	0	29*	-4
O=C(N/N=C/c1c[nH]c2ccccc12)c1[nH]c2ccc(Br)cc2c1-c1ccccc1	·	18	4	0	-2	0
C[C@@H]1CN([C@H](C)CO)S(=O)(=O)c2ccc(C3=CCCCC3)cc2O[C@@H]1CN(C)C(=O)C1CCOCC1	-1	-4	-2	0	0	-2
O=Cc1ccccc1OCc1ccc2c(c1)OCO2	11*	-5	-3	0	2	·
CC(=O)Nc1ccc2c(c1)CC(=O)N(C)C[C@H](C)[C@@H](CN(C)C(C)=O)O2	·	0	·	0	·	·
Cc1ccccc1S(=O)(=O)NCC[C@@H]1CC[C@@H](NC(=O)C2CCCCC2)[C@@H](CO)O1	4	3	8	0	27*	1
O=C1[C@@H](Oc2ccccc2)[C@@H](c2ccncc2)N1c1ccncc1	3	13	1	0	28*	1
OC[C@H]1[C@H](c2ccc(-c3ccc(F)cc3)cc2)[C@@H]2CN(Cc3ccncc3)CCCCN12	1	·	3	0	44*	2
Cc1ccccc1S(=O)(=O)NCC[C@H]1CC[C@H](NC(=O)C2CCCC2)[C@@H](CO)O1	0	1	-3	0	8	-1
C[C@@H]1CN([C@H](C)CO)C(=O)c2cc(NC(=O)C3CC3)ccc2O[C@@H]1CN(C)S(=O)(=O)c1cn(C)cn1	-2	·	2	0	4	7
COc1ccccc1-c1ccc([C@@H]2[C@@H](CO)N3CCCCN(Cc4ccncc4)C[C@H]23)cc1	-1	·	-4	0	26*	-5
